FN deposition inh – fibronectin deposition inhibition; AH1F fibroblasts, Alexa488-fibronectin deposition fluorescence, overnight; inhibition, % at 12.6 µM; actives 0.086% (n = 350,000);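 active = mean inhibition across replicates of 30% or more, regardless of how many single replicates reach that level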;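 note: positive control wells lacked labelled fibronectin entirely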
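Material – AH1F fibroblast monolayer, labelled fibronectin deposition · Reagent – labelled fibronectin 24 nM · Timing – 1 h adhesion, overnight exposure · Measured by – fluorescence at 485 nm excitation, 525 nm emission · Read-out – inhibition of fibronectin deposition signal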
SIRT5 inh – inhibitors of human sirtuin-5 desuccinylase; Q9NXA8; Purified SirT5, succinyl-peptide AMC, trypsin-coupled fluorescence; inhibition, % at 15 µM; actives 1.1% (n = 330,000); in the data active = inhibition above about 15%
Target sequence (Q9NXA8 whole entry, looked up): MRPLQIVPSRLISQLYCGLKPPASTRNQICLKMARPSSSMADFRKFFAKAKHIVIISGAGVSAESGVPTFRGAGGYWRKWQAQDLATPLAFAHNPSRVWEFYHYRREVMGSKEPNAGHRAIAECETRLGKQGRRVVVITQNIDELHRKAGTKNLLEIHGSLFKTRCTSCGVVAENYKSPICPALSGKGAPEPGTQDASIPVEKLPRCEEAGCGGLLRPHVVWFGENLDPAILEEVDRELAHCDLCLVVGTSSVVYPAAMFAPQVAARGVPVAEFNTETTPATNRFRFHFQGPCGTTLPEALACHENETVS
DENV2 CPE rescue – protects cells from dengue virus 2 cytopathic effect. DENV2-infected cells, cytopathic effect rescue, plate reader. CPE inhibition, % at 9.99 µM. actives 1.7% (n = 350,000); in the data active = CPE inhibition above about 20%, passing the limit was not always enough; tested in BHK-21 cells;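 note: 0% = median of neutral control wells and 100% = median of positive control wells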
Xi reactivation – activators of X-chromosome reactivation in mouse fibroblasts; XiGFP mouse fibroblasts, % GFP-positive cells imaging, 3 d; cells co-treated with 5-aza-dC sensitizer; scaled so ellipticine positive control = 100%; activation, % at 7.58 µM; actives 0.055% (n = 360,000); AID 743238;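 active = mean normalized replicate activation at least 10% and every replicate at or above 10%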;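 note: 0% = median of on-plate neutral control wells and 100% = ellipticine 6 µM median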
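material = 68-5-11 XiGFP fibroblast line | medium = DMEM plus 5-aza-dC sensitizer | schedule = 3 days compound exposure | benchmarks = positive control ellipticine, 6 µM final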
FGF22 binding – shifts melting point of recombinant human FGF22 | Q9HCT0 | recombinant FGF22 thermal shift, SYPRO orange fluorescence; percent of sucrose octasulfate shift, DMSO zero | activity (Tm shift, normalised), % at 9.99 µM | actives 1.5% (n = 340,000);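 active = mean Tm shift, scaled 0 neutral to 100 positive control, at about 1.3% or above, every replicate too, limit read from the data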
ARNT TACC3 PPI – ARNT/TACC3 interaction disruption; Q9Y6A5; AlphaScreen His-ARNT PAS-B/GST-TACC3 binding, luminescence; TACC3 fragment carries E629A point mutation; inhibition, % at 9.99 µM; actives 0.66% (n = 390,000);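 active = mean inhibition of replicates at least 50% and at least half of replicates each reaching 50%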;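 note: 0% = complete ARNT plus TACC3 wells and 100% = ARNT alone without TACC3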
An asterisk follows results filed as active; ? = inconclusive; . = no result given. This is a sample that favours compounds with a hit; in the whole collection about 3.8% have one here.

SMILES	FN deposition inh	SIRT5 inh	DENV2 CPE rescue	Xi reactivation	FGF22 binding	ARNT TACC3 PPI
O=C(Nc1ccc2c(c1)OCCO2)c1cccc(C(=O)Nc2ccc3c(c2)OCCO3)c1	9	1	26*	0	0	40
CNC(=O)C[C@H]1CC[C@@H]2[C@H](COc3ccc(NC(=O)c4cccc(F)c4)cc3C(=O)N2C)O1	-7	-1	5	0	0	-3
CC1=NN(c2nc(N)nc(/C(C#N)=C/c3ccc([N+](=O)[O-])o3)n2)C(C)(C)C1	-3	.	-4	73*	0	-6
CN(Cc1ccc2nonc2c1)Cc1nc(CC2CC2)no1	4	0	1	0	43*	8
CCC(=O)N1CC[C@@H]2[C@H]1c1cc(-c3cccc(F)c3)ccc1N(C)[C@H]2CO	-4	.	.	0	0	12
O=C(Nc1nnc(-c2ccco2)o1)c1cccc(N2C(=O)CCC2=O)c1	-2	3	13	0	0	49*
O=C(c1cccc(F)c1)N1C[C@H]2[C@@H](c3ccccc31)[C@H](CO)N2C(=O)c1ccccn1	.	1	-6	0	0	3
CCC(=O)N1CC(=O)N2[C@H](C1)[C@H](c1ccc(C#CCC(C)C)cc1)[C@@H]2CO	2	5	-14	0	0	.
COc1ccc(S(=O)(=O)Nc2ccc3c(c2)CC(=O)N([C@H](C)CO)C[C@H](C)[C@@H](CN(C)S(C)(=O)=O)O3)cc1	-7	3	?	0	0	-18
COc1ccccc1NC(=S)N(Cc1ccc(C)cc1)Cc1ccccn1	3	-1	11	0	0	4
CN(CC(=O)Nc1ccc(Cl)cc1)C(=O)CCc1nc2sc3c(c2c(=O)[nH]1)CCCC3	11	-1	31*	0	0	-4
COc1ccc(C(C)=O)cc1CSc1nnc(Nc2ccc(C)cc2)s1	-4	-4	47*	0	0	1
Cc1cnc(C(=O)OCC(=O)Nc2cccc(S(=O)(=O)N3CCCCC3)c2)cn1	2	28*	4	0	0	3
C[C@H](CO)N1C[C@H](C)[C@H](CN(C)S(=O)(=O)c2ccc(F)cc2)OCCCC[C@H](C)Oc2ccc(NC(=O)Nc3cccc4ccccc34)cc2C1=O	4	-2	-4	0	0	0
CN(C)C(CNC(=O)CCNC(=O)c1ccc(Cl)cc1)c1ccco1 (configuration not stated)	1	24*	-3	0	0	-1
C[C@H](CO)N1C[C@H](C)[C@@H](CN(C)C(=O)Nc2cccc3ccccc23)OCCCC[C@H](C)Oc2ccc(NC(=O)NC3CCCCC3)cc2C1=O	11	6	113*	0	0	-13
C[C@@H]1CN([C@H](C)CO)C(=O)c2cc(N(C)C)ccc2O[C@@H](C)CCCCO[C@@H]1CN(C)C(=O)NC1CCCCC1	-5	7	?	0	-1	14
O=C(Nc1cccnc1)c1ccc(CSc2ccccc2)cc1	8	0	-3	0	0	-4
CC(=O)Nc1ccccc1OCC(=O)NCC(F)(F)F	2	-2	-8	0	44*	-2
CCNC(=O)C1(C)CCCN(C(=O)c2sc(-c3ccccc3)nc2C)C1 (configuration not stated)	-4	.	-2	0	43*	.
CC(C)(C)OC(=O)NCc1ccc(CNC(=O)c2[nH]cnc2C(=O)Nc2ccccc2F)cc1	-4	.	-12	0	43*	.
Cc1noc(C)c1S(=O)(=O)Nc1ccc2c(c1)C(=O)N([C@H](C)CO)C[C@H](C)[C@H](CN(C)C(=O)C1CCCCC1)OCCCC[C@@H](C)O2	.	3	47*	0	-1	22
CN(C)Cc1c(-c2ccc(Cl)cc2)nc2ccc(Cl)cn12	4	1	-9	0	43*	3
N#C[C@H]1[C@@H](c2ccccc2-c2ccc(F)cc2)[C@H](CO)N1c1ncc(-c2ccccc2)s1	-1	1	-6	0	0	.
Cc1ccc(N2CC(O)=C(c3nc4ccccc4c(=O)[nH]3)C2=N)cc1C	0	-1	0	0	43*	27
CCc1nnc(NS(=O)(=O)c2ccc(NC(=O)c3ccccc3C)cc2)s1	-4	2	?	0	43*	-4
C[C@@H]1CCCCO[C@@H](CN(C)CC2CC2)[C@@H](C)CN([C@H](C)CO)C(=O)c2cc(NC(=O)Nc3ccc(F)cc3)ccc2O1	1	-3	78*	0	0	3

Source: PubChem
